Results on seven compounds are retold here after article PMC11170630 (ACS Omega, 2024).

One data set has as its system normal colonocyte. As to the kind of experiment: MTT cytotoxicity on normal colonic epithelial cells. In kind it is cell-based, rat. The settings on record: concentration at 100% cell viability (safe dose), 72 h, mean ± SEM. The essentials:
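Normal colonic epithelial cells were isolated by the Follmann & Birkner method, with modifications. Cytotoxicity of test compounds on these colonocytes was measured by MTT assay to define safe concentrations. Data are mean ± SEM of three measurements. Differences were tested by one-way ANOVA with Tukey's test, with significance at p < 0.05.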

Another data set relates to HCT-116 cells. In words: MTT anticancer assay on colorectal cancer cell line HCT-116. In kind it is cell-based, human. Particulars: for SI (selectivity index): HCT-116 cells over normal colonocytes; for IC50: Homo sapiens, HCT-116, 72 h, read-out: IC50 HCT-116, MTT, 72 h, mean ± SEM. The essentials: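 MTT viability assay on human colorectal carcinoma HCT-116 cells exposed to test compounds. Data are mean ± SEM of three measurements. Differences between treatments were tested by one-way ANOVA with Tukey's test, with significance at p < 0.05.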

The subject of the next data set is HCT-116 cell line. The settings on record: read-out: IC50 cytotoxicity HCT-116 cell line; cited from earlier work.

For the compound `O=c1c(Cc2ccccc2)nc2ccccc2n1Cc1cn(-c2ccc(I)cc2)nn1` [Compound 15], the EC100 normal colonocyte in the data set with normal colonocyte was 0.103 ± 0.008 µM. Moreover, in the data set with HCT-116 cells, the “SI (selectivity index)” value was found to be 3.244 and the IC50 was 135 ± 9 nM.

Consider `O=c1c(Cc2ccccc2)nc2ccccc2n1Cc1cn(-c2ccc(O)cc2)nn1` [Compound 16], for which the EC100 normal colonocyte in the data set with normal colonocyte was found to be 0.556 ± 0.031 µM. Besides, in the data set with HCT-116 cells, the “SI (selectivity index)” value amounted to 5.000 and the IC50 is 222 nM.

As for `O=C(O)CNC(=O)c1ccc(-n2cc(Cn3c(=O)c(Cc4ccccc4)nc4ccccc43)nn2)cc1` [Compound 17], the EC100 normal colonocyte with normal colonocyte turned out to be 0.169 ± 0.036 µM. Also, in the data set with HCT-116 cells, the “SI (selectivity index)” value stood at 3.263 and the IC50 amounted to 114 ± 1 nM.

Take `CC(=O)c1ccc(-n2cc(Cn3c(=O)c(Cc4ccccc4)nc4ccccc43)nn2)cc1` [Compound 18]: in the data set on normal colonocyte, the EC100 normal colonocyte is 0.212 ± 0.010 µM. Moreover, in the data set with HCT-116 cells, the “SI (selectivity index)” value is 10.633 and the IC50 amounted to 218 nM.

In turn, `CC(=O)NS(=O)(=O)c1ccc(-n2cc(Cn3c(=O)c(Cc4ccccc4)nc4ccccc43)nn2)cc1` [Compound 19] yielded an EC100 normal colonocyte in the data set with normal colonocyte of 0.150 ± 0.015 µM. For the same compound, the “fold lower anticancer activity than compound 20” value with HCT-116 cells (HCT-116 IC50, compared to 20) turned out to be 4.6 fold. In the data set with HCT-116 cells, the “SI (selectivity index)” value was 1.211 and the IC50 is 331 ± 4 nM.

Compound `COc1cccc2c1C(=O)c1c(O)c3c(c(O)c1C2=O)C[C@@](O)(C(=O)CO)C[C@@H]3O[C@H]1C[C@H](N)[C@H](O)[C@H](C)O1` [DOX, doxorubicin, reference compound] showed an EC100 normal colonocyte in the data set with normal colonocyte of 0.074 ± 0.008 µM. Also, in the data set with HCT-116 cells, the “SI (selectivity index)” value worked out at 0.357 and the IC50 was 761 ± 50 nM. Moreover, in the data set on HCT-116 cell line, the IC50 was 9630 nM.

As to `CNC(=O)c1cc(Oc2ccc(NC(=O)Nc3ccc(Cl)c(C(F)(F)F)c3)cc2)ccn1` [sorafenib], in the data set on HCT-116 cell line, the IC50 was 9400 nM.
